Results taken from ChEMBL document CHEMBL5724801, “EUbOPEN Chemogenomics Library - Multiplex” (2024).
Where “and” joins values, the source holds several entries; their conditions need not be identical. Identical values can stand only once.

Tested on: Fibroblast
Experiment: Multiplex assay against human fibroblast
Type: toxicity, cell-based
Method in brief: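 Cells were classed with CellPathfinder machine-learning gating, first as Hoechst high-intensity objects or normal cells, then (normal cells) as healthy, pyknosed or fragmented nuclei, and finally (pyknosed cells) as mitotic or apoptotic. Staining of live cells at seeding used Hoechst33342, BioTracker Green Microtubule Cytoskeleton Dye, MitoTracker Red and Annexin V Alexa Fluor 680, with imaging on a CQ1 microscope at 37°C and 5% CO2 after compound addition. Tubulin, mitochondrial-mass and membrane-permeability phenotypes are per cents of healthy-nucleus cells.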

[1] = 12 h, 1 µM, compound concentration 1 uM
[2] = 12 h, 10 µM, compound concentration 10 uM
[3] = 24 h, 1 µM, compound concentration 1 uM
[4] = 24 h, 10 µM, compound concentration 10 uM
[5] = 48 h, 1 µM, compound concentration 1 uM
[6] = 48 h, 10 µM, compound concentration 10 uM

COc1cc(/C=C(\C#N)C(=O)Nc2nnc(C(F)(F)F)s2)ccc1OCc1ccc(C(F)(F)F)cc1C(F)(F)F
Population Healthy Nuclei (%) [1]: 58.16% and 84.16%
Population Hoechst High Intensity Objects (%) [1]: 0%
Population Membrane Permeable-Phenotype (%) [1]: 2.63% and 2.94%
Population Mitochondria Different-Phenotype (%) [1]: 3.51% and 3.53%
Population Mitotic Cells (%) [1]: 97.5% and 65%
Population Normal (%) [1]: 100%
Population Pyknosed Nuclei (%) [1]: 20.41% and 9.9%
Population Tubulin-Different-Phenotype (%) [1]: 14.04% and 8.24%
Total Cell Count [1]: 196 and 202
Population Apoptotic (%) [2]: 13.04% and 12.12%
Population Fragmented Nuclei (%) [2]: 7.14% and 5.21%
Population Healthy Nuclei (%) [2]: 67.58% and 79.15%
Population Hoechst High Intensity Objects (%) [2]: 0%
Population Membrane Permeable-Phenotype (%) [2]: 4.07% and 1.2%
Population Mitochondria Different-Phenotype (%) [2]: 8.13% and 4.79%
Population Mitotic Cells (%) [2]: 86.96% and 87.88%
Population Normal (%) [2]: 100%
Population Pyknosed Nuclei (%) [2]: 25.27% and 15.64%
Population Tubulin-Different-Phenotype (%) [2]: 7.32% and 18.56%
Total Cell Count [2]: 182 and 211
Population Apoptotic (%) [3]: 9.09% and 25%
Population Fragmented Nuclei (%) [3]: 17.05% and 6.05%
Population Healthy Nuclei (%) [3]: 67.74% and 86.51%
Population Hoechst High Intensity Objects (%) [3]: 0%
Population Membrane Permeable-Phenotype (%) [3]: 5.44% and 3.23%
Population Mitochondria Different-Phenotype (%) [3]: 4.76% and 1.61%
Population Mitotic Cells (%) [3]: 90.91% and 75%
Population Normal (%) [3]: 100%
Population Pyknosed Nuclei (%) [3]: 15.21% and 7.44%
Population Tubulin-Different-Phenotype (%) [3]: 14.97% and 9.14%
Total Cell Count [3]: 217 and 215
Population Apoptotic (%) [4]: 9.09% and 23.53%
Population Fragmented Nuclei (%) [4]: 4.46% and 6.64%
Population Healthy Nuclei (%) [4]: 79.21% and 85.31%
Population Hoechst High Intensity Objects (%) [4]: 0%
Population Membrane Permeable-Phenotype (%) [4]: 3.75% and 3.33%
Population Mitochondria Different-Phenotype (%) [4]: 7.5% and 5%
Population Mitotic Cells (%) [4]: 90.91% and 76.47%
Population Normal (%) [4]: 100%
Population Pyknosed Nuclei (%) [4]: 16.34% and 8.06%
Population Tubulin-Different-Phenotype (%) [4]: 10% and 18.89%
Total Cell Count [4]: 202 and 211
Population Apoptotic (%) [5]: 33.33% and 37.5%
Population Fragmented Nuclei (%) [5]: 14.56% and 6.01%
Population Healthy Nuclei (%) [5]: 78.54% and 90.56%
Population Hoechst High Intensity Objects (%) [5]: 0%
Population Membrane Permeable-Phenotype (%) [5]: 2.93% and 0.95%
Population Mitochondria Different-Phenotype (%) [5]: 8.29% and 2.37%
Population Mitotic Cells (%) [5]: 66.67% and 62.5%
Population Normal (%) [5]: 100%
Population Pyknosed Nuclei (%) [5]: 6.9% and 3.43%
Population Tubulin-Different-Phenotype (%) [5]: 6.83% and 10.43%
Total Cell Count [5]: 261 and 233
Population Fragmented Nuclei (%) [6]: 7.11% and 8.56%
Population Healthy Nuclei (%) [6]: 90.05% and 88.74%
Population Hoechst High Intensity Objects (%) [6]: 0%
Population Membrane Permeable-Phenotype (%) [6]: 1.05% and 2.03%
Population Mitochondria Different-Phenotype (%) [6]: 10.53% and 2.54%
Population Mitotic Cells (%) [6]: 100% and 50%
Population Normal (%) [6]: 100%
Population Pyknosed Nuclei (%) [6]: 2.84% and 2.7%
Total Cell Count [6]: 211 and 222

N#Cc1ccnc(Nc2cc(C3CCN(C4COC4)CC3)cc(N3CCC(F)(F)C3)n2)c1
Population Apoptotic (%) [1]: 14.12% and 22.64%
Population Fragmented Nuclei (%) [1]: 18.52% and 8.85%
Population Healthy Nuclei (%) [1]: 42.13% and 67.7%
Population Hoechst High Intensity Objects (%) [1]: 0%
Population Membrane Permeable-Phenotype (%) [1]: 3.3% and 2.61%
Population Mitochondria Different-Phenotype (%) [1]: 16.48% and 9.8%
Population Mitotic Cells (%) [1]: 85.88% and 77.36%
Population Normal (%) [1]: 100%
Population Pyknosed Nuclei (%) [1]: 39.35% and 23.45%
Population Tubulin-Different-Phenotype (%) [1]: 31.87% and 33.33%
Total Cell Count [1]: 216 and 226
Population Apoptotic (%) [2]: 60.19% and 71.72%
Population Fragmented Nuclei (%) [2]: 13.02% and 15.68%
Population Healthy Nuclei (%) [2]: 36.74% and 30.81%
Population Hoechst High Intensity Objects (%) [2]: 0% and 0.54%
Population Mitochondria Different-Phenotype (%) [2]: 35.44% and 45.61%
Population Mitotic Cells (%) [2]: 39.81% and 28.28%
Population Normal (%) [2]: 100% and 99.46%
Population Pyknosed Nuclei (%) [2]: 50.23% and 53.51%
Population Tubulin-Different-Phenotype (%) [2]: 45.57% and 73.68%
Total Cell Count [2]: 215 and 186
Population Apoptotic (%) [3]: 7.81% and 14%
Population Fragmented Nuclei (%) [3]: 19.58% and 9.81%
Population Healthy Nuclei (%) [3]: 53.75% and 66.82%
Population Hoechst High Intensity Objects (%) [3]: 0%
Population Membrane Permeable-Phenotype (%) [3]: 5.43% and 4.2%
Population Mitochondria Different-Phenotype (%) [3]: 19.38% and 23.08%
Population Mitotic Cells (%) [3]: 92.19% and 86%
Population Normal (%) [3]: 100%
Population Pyknosed Nuclei (%) [3]: 26.67% and 23.36%
Population Tubulin-Different-Phenotype (%) [3]: 29.46% and 47.55%
Total Cell Count [3]: 240 and 214
Population Apoptotic (%) [4]: 58.59% and 84.62%
Population Fragmented Nuclei (%) [4]: 13.17% and 9.55%
Population Healthy Nuclei (%) [4]: 38.54% and 39.33%
Population Hoechst High Intensity Objects (%) [4]: 0% and 0.56%
Population Membrane Permeable-Phenotype (%) [4]: 10.13% and 20%
Population Mitochondria Different-Phenotype (%) [4]: 32.91% and 55.71%
Population Mitotic Cells (%) [4]: 41.41% and 15.38%
Population Normal (%) [4]: 100% and 99.44%
Population Pyknosed Nuclei (%) [4]: 48.29% and 51.12%
Population Tubulin-Different-Phenotype (%) [4]: 37.97% and 78.57%
Total Cell Count [4]: 205 and 179
Population Fragmented Nuclei (%) [5]: 19.03% and 11.35%
Population Healthy Nuclei (%) [5]: 63.97% and 74.24%
Population Hoechst High Intensity Objects (%) [5]: 0%
Population Membrane Permeable-Phenotype (%) [5]: 2.53% and 2.94%
Population Mitochondria Different-Phenotype (%) [5]: 21.52% and 11.18%
Population Mitotic Cells (%) [5]: 92.86% and 57.58%
Population Normal (%) [5]: 100%
Population Pyknosed Nuclei (%) [5]: 17% and 14.41%
Population Tubulin-Different-Phenotype (%) [5]: 32.91% and 54.12%
Total Cell Count [5]: 247 and 229
Population Apoptotic (%) [6]: 59.57% and 79.01%
Population Fragmented Nuclei (%) [6]: 13% and 11.52%
Population Healthy Nuclei (%) [6]: 44.84% and 46.07%
Population Hoechst High Intensity Objects (%) [6]: 0% and 0.52%
Population Membrane Permeable-Phenotype (%) [6]: 7% and 15.91%
Population Mitochondria Different-Phenotype (%) [6]: 36% and 20.45%
Population Mitotic Cells (%) [6]: 40.43% and 20.99%
Population Normal (%) [6]: 100% and 99.48%
Population Pyknosed Nuclei (%) [6]: 42.15% and 42.41%
Population Tubulin-Different-Phenotype (%) [6]: 37% and 56.82%
Total Cell Count [6]: 223 and 192

O=C(Nc1cc(C(F)(F)F)ccc1N1CCCCC1)c1ccncc1
Population Fragmented Nuclei (%) [1]: 13.9% and 8.06%
Population Healthy Nuclei (%) [1]: 57.22% and 74.41%
Population Hoechst High Intensity Objects (%) [1]: 0%
Population Membrane Permeable-Phenotype (%) [1]: 1.87% and 1.91%
Population Mitochondria Different-Phenotype (%) [1]: 6.54% and 10.83%
Population Mitotic Cells (%) [1]: 92.59% and 75.68%
Population Normal (%) [1]: 100%
Population Pyknosed Nuclei (%) [1]: 28.88% and 17.54%
Population Tubulin-Different-Phenotype (%) [1]: 13.08% and 22.93%
Total Cell Count [1]: 187 and 211
Population Apoptotic (%) [2]: 17.46% and 11.48%
Population Fragmented Nuclei (%) [2]: 7.6% and 3.1%
Population Healthy Nuclei (%) [2]: 55.56% and 69.91%
Population Hoechst High Intensity Objects (%) [2]: 0%
Population Membrane Permeable-Phenotype (%) [2]: 9.47% and 6.96%
Population Mitochondria Different-Phenotype (%) [2]: 26.32% and 21.52%
Population Mitotic Cells (%) [2]: 82.54% and 88.52%
Population Normal (%) [2]: 100%
Population Pyknosed Nuclei (%) [2]: 36.84% and 26.99%
Population Tubulin-Different-Phenotype (%) [2]: 35.79% and 71.52%
Total Cell Count [2]: 171 and 226
Population Apoptotic (%) [3]: 11.76% and 28.57%
Population Fragmented Nuclei (%) [3]: 9.18% and 7.73%
Population Healthy Nuclei (%) [3]: 74.4% and 82.13%
Population Hoechst High Intensity Objects (%) [3]: 0%
Population Membrane Permeable-Phenotype (%) [3]: 4.55% and 4.12%
Population Mitochondria Different-Phenotype (%) [3]: 4.55% and 8.82%
Population Mitotic Cells (%) [3]: 88.24% and 71.43%
Population Normal (%) [3]: 100%
Population Pyknosed Nuclei (%) [3]: 16.43% and 10.14%
Population Tubulin-Different-Phenotype (%) [3]: 16.23% and 21.76%
Total Cell Count [3]: 207
Population Apoptotic (%) [4]: 20.83% and 16.98%
Population Fragmented Nuclei (%) [4]: 6.81% and 3.07%
Population Healthy Nuclei (%) [4]: 68.06% and 73.68%
Population Hoechst High Intensity Objects (%) [4]: 0%
Population Membrane Permeable-Phenotype (%) [4]: 5.38% and 5.95%
Population Mitochondria Different-Phenotype (%) [4]: 30.77% and 20.24%
Population Mitotic Cells (%) [4]: 79.17% and 83.02%
Population Normal (%) [4]: 100%
Population Pyknosed Nuclei (%) [4]: 25.13% and 23.25%
Population Tubulin-Different-Phenotype (%) [4]: 53.08% and 70.24%
Total Cell Count [4]: 191 and 228
Population Apoptotic (%) [5]: 11.11% and 10%
Population Fragmented Nuclei (%) [5]: 14.08% and 11%
Population Healthy Nuclei (%) [5]: 81.69% and 84.21%
Population Hoechst High Intensity Objects (%) [5]: 0%
Population Membrane Permeable-Phenotype (%) [5]: 1.72% and 2.84%
Population Mitochondria Different-Phenotype (%) [5]: 8.62% and 5.11%
Population Mitotic Cells (%) [5]: 88.89% and 90%
Population Normal (%) [5]: 100%
Population Pyknosed Nuclei (%) [5]: 4.23% and 4.78%
Total Cell Count [5]: 213 and 209
Population Fragmented Nuclei (%) [6]: 9.23% and 2.62%
Population Healthy Nuclei (%) [6]: 81.54% and 82.97%
Population Hoechst High Intensity Objects (%) [6]: 0%
Population Membrane Permeable-Phenotype (%) [6]: 0% and 7.37%
Population Mitochondria Different-Phenotype (%) [6]: 17.61% and 13.68%
Population Mitotic Cells (%) [6]: 61.11% and 90.91%
Population Normal (%) [6]: 100%
Population Pyknosed Nuclei (%) [6]: 9.23% and 14.41%
Population Tubulin-Different-Phenotype (%) [6]: 31.45% and 73.68%
Total Cell Count [6]: 195 and 229
